Assay results from ChEMBL document CHEMBL2417507, “Synthesis and bioevaluation of some new isoniazid derivatives” (Bioorg Med Chem, 2013).
≈ marks a conversion by molar mass, not a printed value. Calls of active or inactive are those of the source. No cut-off for these calls is given here.

Legend:
[1] = system: Acinetobacter baumannii; experiment: Antibacterial activity against Acinetobacter baumannii 122 assessed as growth inhibition at 1 mg/mL after 24 hrs by agar-disk diffusion technique; format: functional, organism-based
Outline: (§1)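 Agar-disk diffusion, adapted: plates seeded with 0.5 McFarland suspension prepared from 24 h cultures; 5 µL of a 1 mg/mL compound solution spotted onto the seeded solid medium; incubated 24 h at 37 °C. Stocks made in DMSO.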

[2] = system: HCT-8; experiment: Decrease in NAT1 gene expression in human HCT8 cells at 25 ug/mL after 24 hrs by RT-PCR analysis; format: ADME, cell-based; settings: hct-8, 24 h
[3] = system: Escherichia coli; experiment: Antibacterial activity against Escherichia coli 1777 assessed as growth inhibition at 1 mg/mL after 24 hrs by agar-disk diffusion technique; format: functional, organism-based; outline: as §1
[4] = system: Radical scavenging activity; experiment: Antioxidant activity assessed as DPPH radical scavenging activity at 0.1 mg/mL after 30 mins under dark conditions by spectrophotometric analysis relative to control; format: functional
Outline: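 Compounds dissolved in methanol at 0.1 mg/mL; 0.2 mL mixed with 1.8 mL of 2 × 10^-4 M DPPH in methanol and kept in the dark 30 min. Absorbance read at 517 nm. The blank was DPPH plus methanol. TAC (%) = (Abs initial − Abs 30 min)/Abs initial × 100.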

[5] = system: Pseudomonas putida; experiment: Antibacterial activity against Pseudomonas putida 160 assessed as growth inhibition at 1 mg/mL after 24 hrs by agar-disk diffusion technique; format: functional, organism-based; outline: as §1
[6] = system: Klebsiella pneumoniae; experiment: Antibacterial activity against Klebsiella pneumoniae 1756 assessed as growth inhibition at 1 mg/mL after 24 hrs by agar-disk diffusion technique; format: functional, organism-based; outline: as §1
[7] = system: HCT-8; experiment: Cytotoxicity against human HCT8 cells at 50 ug/mL after 24 hrs by trypan blue exclusion assay; format: cell-based; settings: hct-8, 24 h
Outline: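 HCT8 cells (3 × 10^5 per 3.5-cm well) treated 24 h, then trypsinised, spun and resuspended in PBS. Suspension mixed 1:1 with 0.4% trypan blue for 1 min and viable/non-viable cells counted on a haemocytometer. Each experiment repeated three times.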

[8] = system: HCT-8; experiment: Cell cycle arrest in human HCT8 cells assessed as accumulation at G2/M phase at 25 ug/mL after 24 hrs by propidium iodide staining-based flow cytometric analysis (reference value: 13.83%); format: ADME; settings: hct-8, 24 h
[9] = system: Proteus mirabilis; experiment: Antibacterial activity against Proteus mirabilis 1751 assessed as growth inhibition at 1 mg/mL after 24 hrs by agar-disk diffusion technique; format: functional, organism-based; outline: as §1
[10] = system: Pseudomonas aeruginosa; experiment: Antibacterial activity against Pseudomonas aeruginosa 165 assessed as growth inhibition at 1 mg/mL after 24 hrs by agar-disk diffusion technique; format: functional, organism-based; outline: as §1
[11] = system: Acinetobacter baumannii; experiment: Antibacterial activity against Acinetobacter baumannii 136 assessed as growth inhibition at 1 mg/mL after 24 hrs by agar-disk diffusion technique; format: functional, organism-based; outline: as §1
[12] = Induction of apoptosis in human HCT8 cells assessed as viable cells at 50 ug/mL after 24 hrs by Annexin V-FITC and propidium iodide staining-based flow cytometric analysis (reference value: 87.7%); format: cell-based, HCT-8; settings: read-out: Activity
[13] = system: HCT-8; experiment: Cell cycle arrest in human HCT8 cells assessed as accumulation at G0/G1 phase at 25 ug/mL after 24 hrs by propidium iodide staining-based flow cytometric analysis (reference value: 46.43%); format: ADME; settings: hct-8, 24 h
[14] = system: HCT-8; experiment: Induction of apoptosis in human HCT8 cells assessed as necrotic cells at 50 ug/mL after 24 hrs by Annexin V-FITC and propidium iodide staining-based flow cytometric analysis (reference value: 7.73%); format: cell-based; settings: hct-8, 24 h
[15] = system: Citrobacter koseri; experiment: Antibacterial activity against Citrobacter koseri 1742 assessed as growth inhibition at 1 mg/mL after 24 hrs by agar-disk diffusion technique; format: functional, organism-based; outline: as §1
[16] = system: HCT-8; experiment: Cell cycle arrest in human HCT8 cells assessed as accumulation at S phase at 25 ug/mL after 24 hrs by propidium iodide staining-based flow cytometric analysis (reference value: 39.43%); format: ADME; settings: hct-8, 24 h
[17] = system: Staphylococcus hominis; experiment: Antibacterial activity against Staphylococcus hominis 1813 assessed as growth inhibition at 1 mg/mL after 24 hrs by agar-disk diffusion technique; format: functional, organism-based; outline: as §1
[18] = system: Enterobacter cloacae; experiment: Antibacterial activity against Enterobacter cloacae 1845 assessed as growth inhibition at 1 mg/mL after 24 hrs by agar-disk diffusion technique; format: functional, organism-based; outline: as §1
[19] = system: Staphylococcus aureus; experiment: Antibacterial activity against Staphylococcus aureus assessed as growth inhibition at 1 mg/mL after 24 hrs by agar-disk diffusion technique; format: functional, organism-based; outline: as §1
[20] = system: Acinetobacter baumannii; experiment: Antibacterial activity against Acinetobacter baumannii 135 assessed as growth inhibition at 1 mg/mL after 24 hrs by agar-disk diffusion technique; format: functional, organism-based; outline: as §1
[21] = system: HCT-8; experiment: Induction of apoptosis in human HCT8 cells assessed as late apoptotic cells at 50 ug/mL after 24 hrs by Annexin V-FITC and propidium iodide staining-based flow cytometric analysis (reference value: 2.97%); format: cell-based; settings: hct-8, 24 h
[22] = system: HCT-8; experiment: Induction of apoptosis in human HCT8 cells assessed as early apoptotic cells at 50 ug/mL after 24 hrs by Annexin V-FITC and propidium iodide staining-based flow cytometric analysis (reference value: 1.57%); format: cell-based; settings: hct-8, 24 h
[23] = system: HCT-8; experiment: Increase in NAT2 gene expression in human HCT8 cells at 50 ug/mL after 24 hrs by RT-PCR analysis; format: ADME, cell-based; settings: hct-8, 24 h
[24] = system: Mycobacterium tuberculosis; experiment: Antimycobacterial activity against Mycobacterium tuberculosis after 8 days by micro plate Alamar Blue assay; format: functional; settings: 192 h
Outline: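 Clinical M. tuberculosis strain grown in Middlebrook 7H9 broth. Compounds were dissolved in DMSO and serially diluted twofold on the plate, final 25 to 0.012 µg/mL. Plates were sealed and held 8 days at 37 °C. Alamar Blue with 10% Tween 80 (1:1) was then added for another 24 h at 37 °C. MIC was the lowest concentration preventing the blue-to-pink change.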

[25] = system: HCT-8; experiment: Increase in NAT1 gene expression in human HCT8 cells at 50 ug/mL after 24 hrs by RT-PCR analysis; format: ADME, cell-based; settings: hct-8, 24 h
[26] = system: HCT-8; experiment: Cell cycle arrest in human HCT8 cells assessed as accumulation at G0/G1 phase at 50 ug/mL after 24 hrs by propidium iodide staining-based flow cytometric analysis (reference value: 46.43%); format: ADME; settings: hct-8, 24 h
[27] = system: Pseudomonas aeruginosa; experiment: Antibacterial activity against Pseudomonas aeruginosa ATCC 27853 assessed as growth inhibition at 1 mg/mL after 24 hrs by agar-disk diffusion technique; format: functional, organism-based; outline: as §1
[28] = system: HCT-8; experiment: Cell cycle arrest in human HCT8 cells assessed as accumulation at G2/M phase at 50 ug/mL after 24 hrs by propidium iodide staining-based flow cytometric analysis (reference value: 13.83%); format: ADME; settings: hct-8, 24 h
[29] = system: Acinetobacter baumannii; experiment: Antibacterial activity against Acinetobacter baumannii 192 assessed as growth inhibition at 1 mg/mL after 24 hrs by agar-disk diffusion technique; format: functional, organism-based; outline: as §1
[30] = system: Pseudomonas aeruginosa; experiment: Antibacterial activity against Pseudomonas aeruginosa 1144 assessed as growth inhibition at 1 mg/mL after 24 hrs by agar-disk diffusion technique; format: functional, organism-based; outline: as §1
[31] = system: HCT-8; experiment: Cell cycle arrest in human HCT8 cells assessed as accumulation at S phase at 50 ug/mL after 24 hrs by propidium iodide staining-based flow cytometric analysis (reference value: 39.43%); format: ADME; settings: hct-8, 24 h
[32] = system: Morganella morganii; experiment: Antibacterial activity against Morganella morganii 2810 assessed as growth inhibition at 1 mg/mL after 24 hrs by agar-disk diffusion technique; format: functional, organism-based; outline: as §1
[33] = system: HCT-8; experiment: Decrease in NAT2 gene expression in human HCT8 cells at 50 ug/mL after 24 hrs by RT-PCR analysis; format: ADME, cell-based; settings: hct-8, 24 h
[34] = system: Acinetobacter baumannii; experiment: Antibacterial activity against Acinetobacter baumannii 247 assessed as growth inhibition at 1 mg/mL after 24 hrs by agar-disk diffusion technique; format: functional, organism-based; outline: as §1
[35] = system: Acinetobacter baumannii; experiment: Antibacterial activity against Acinetobacter baumannii 125 assessed as growth inhibition at 1 mg/mL after 24 hrs by agar-disk diffusion technique; format: functional, organism-based; outline: as §1
[36] = system: Enterococcus faecalis; experiment: Antibacterial activity against Enterococcus faecalis 2920 assessed as growth inhibition at 1 mg/mL after 24 hrs by agar-disk diffusion technique; format: functional, organism-based; outline: as §1
[37] = system: HCT-8; experiment: Decrease in NAT1 gene expression in human HCT8 cells at 50 ug/mL after 24 hrs by RT-PCR analysis; format: ADME, cell-based; settings: hct-8, 24 h

NC(=S)/C=C/c1ccccc1
growth inhibition (GI) [1]: Active | Activity [2]: Toxic | growth inhibition (GI) [3]: Active | TAC [4]: 35.7% | growth inhibition (GI) [5]: Active | growth inhibition (GI) [6]: Active | Activity [7]: Toxic | Activity [8]: 27.82% | growth inhibition (GI) [9]: Active | growth inhibition (GI) [10]: Active | growth inhibition (GI) [11]: Active | viability at 24 h, 50 ug/mL [12]: 28.3% | Activity [13]: 33.09% | Activity [14]: 22.9% | growth inhibition (GI) [15]: Active | Activity [16]: 43.45% | growth inhibition (GI) [17]: Active | growth inhibition (GI) [18]: Active | growth inhibition (GI) [19]: Active | growth inhibition (GI) [20]: Active | Activity [21]: 36% | Activity [22]: 12.9%

NC(S)(/C=C/c1ccccc1)NNC(=O)c1ccncc1 (stereo unspecified)
Activity [23]: Toxic | TAC [4]: 88.2% | MIC [24]: 0.391 µg/mL (≈ 1.3 µM) | growth inhibition (GI) [5]: Active | growth inhibition (GI) [11]: Active | viability at 24 h, 50 ug/mL [12]: 67.9% | Activity [25]: Toxic | Activity [14]: 18.9% | Activity [26]: 59.95% | growth inhibition (GI) [27]: Active | Activity [28]: 18.72% | growth inhibition (GI) [15]: Active | growth inhibition (GI) [17]: Active | growth inhibition (GI) [18]: Active | growth inhibition (GI) [19]: Active | growth inhibition (GI) [29]: Active | growth inhibition (GI) [20]: Active | growth inhibition (GI) [30]: Active | Activity [31]: 25.9% | Activity [21]: 12.2% | Activity [22]: 0.95%

NNC(=O)c1ccncc1 [ISONIAZID]
growth inhibition (GI) [1]: inactive | growth inhibition (GI) [3]: inactive | TAC [4]: 90% | MIC [24]: 0.098 µg/mL (≈ 0.715 µM) | growth inhibition (GI) [6]: inactive | growth inhibition (GI) [9]: inactive | growth inhibition (GI) [10]: inactive | viability at 24 h, 50 ug/mL [12]: 71.5% | Activity [14]: 17.9% | Activity [26]: 44.12% | growth inhibition (GI) [32]: inactive | growth inhibition (GI) [27]: inactive | Activity [28]: 15.01% | Activity [33]: Toxic | growth inhibition (GI) [15]: inactive | growth inhibition (GI) [17]: inactive | growth inhibition (GI) [18]: Active | growth inhibition (GI) [34]: inactive | growth inhibition (GI) [19]: inactive | growth inhibition (GI) [35]: inactive | growth inhibition (GI) [29]: Active | growth inhibition (GI) [36]: inactive | Activity [37]: Toxic | growth inhibition (GI) [20]: Active | growth inhibition (GI) [30]: inactive | Activity [31]: 38.48% | Activity [21]: 8.56% | Activity [22]: 1.95%
